Results from ChEMBL document CHEMBL1124479, “N-[(arylmethoxy)phenyl] and N-[(arylmethoxy)naphthyl] sulfonamides: potent orally active leukotriene D4 antagonists of novel structure” (J Med Chem, 1989).
Calls of active or inactive are those of the source. The rule behind the calls is not given here.

What was measured:
Cavia porcellus [1] = test: Inhibition of Leukotriene D4 induced bronchoconstriction when compound was administered perorally at a dose of 25 mg/kg in guinea pig; format: functional; settings: route oral
Summary of the method: (§1)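 Single-dose screen in guinea pigs, with n animals per group. Significance versus control used a two-tailed Student's t test (p < 0.05), or one-way ANOVA with contrasts based on each treatment's difference from its own control mean.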

Cavia porcellus [2] = test: Inhibition of ovalbumin-induced bronchoconstriction when compound was administered intraduodenally at a dose of 25 mg/kg in guinea pig; format: functional; settings: route intraduodenal; summary of the method: as §1
Cavia porcellus [3] = test: Inhibition of ovalbumin-induced bronchoconstriction when compound was administered perorally at a dose of 25 mg/kg in guinea pig; format: functional; settings: route oral; summary of the method: as §1
Cavia porcellus [4] = test: Inhibitory dose of the intraduodenally administered compound (10 min before giving agonist) that produced a 50% inhibition of ovalbumin induced bronchoconstriction in guinea pigs; format: functional; settings: intraduodenal, read-out: ID50 (the source's name)
Summary of the method: (§2)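 Guinea pigs, intraduodenal dosing, with LTD4 or ovalbumin challenge. ID50 is the dose of antagonist giving 50% inhibition of the induced bronchoconstriction.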

Cavia porcellus [5] = test: Inhibitory dose of the intragastrically administered compound (120 min before giving agonist) that produced a 50% inhibition of leukotriene D4 induced bronchoconstriction in guinea pigs; format: functional; settings: po, read-out: ID50 (the source's name)
Summary of the method: (§3)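 Guinea pigs, awake, dosed intragastrically 120 min before agonist challenge (95 min before anesthetic). The LTD4 challenge was given intravenously; ovalbumin served as antigen. ID50 is the dose giving 50% inhibition of LTD4- or ovalbumin-induced bronchoconstriction.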

Cavia porcellus [6] = test: Inhibitory dose of the intragastrically administered compound (120 min before giving agonist) that produced a 50% inhibition of ovalbumin induced bronchoconstriction in guinea pigs; format: functional; settings: po, read-out: ID50 (the source's name); summary of the method: as §3
Cavia porcellus [7] = test: Relative inhibitor potency of the intraduodenally administered compound with Wy-48,252 against leukotrien D4 induced bronchoconstriction in guinea pigs; format: functional
Cavia porcellus [8] = test: Relative inhibitor potency of the intraduodenally administered compound with Wy-48,252 against ovalbumin induced bronchoconstriction in guinea pigs; format: functional
Cavia porcellus [9] = test: Relative inhibitor potency of the intragastrically administered compound with Wy-48,252 against leukotriene D4 induced bronchoconstriction in guinea pigs; format: functional
Summary of the method: (§4)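 Intragastric dosing of awake guinea pigs 120 min before agonist (95 min before anesthetic), with LTD4 or ovalbumin challenge.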

Cavia porcellus [10] = test: Inhibitory dose of the intraduodenally administered compound (10 min before giving agonist) that produced a 50% inhibition of leukotriene D4 induced bronchoconstriction in guinea pigs; format: functional; settings: intraduodenal, read-out: ID50 (the source's name); summary of the method: as §2
Cavia porcellus [11] = test: Relative inhibitor potency of the intragastrically administered compound with Wy-48,252 against ovalbumin induced bronchoconstriction in guinea pigs; format: functional; summary of the method: as §4
[12] = molecular target: T1, Polyunsaturated fatty acid 5-lipoxygenase (Rattus norvegicus, UniProt P12527); test: Inhibitory concentration to inhibit 5-lipoxygenase in the rat
T1 sequence (P12527 whole entry): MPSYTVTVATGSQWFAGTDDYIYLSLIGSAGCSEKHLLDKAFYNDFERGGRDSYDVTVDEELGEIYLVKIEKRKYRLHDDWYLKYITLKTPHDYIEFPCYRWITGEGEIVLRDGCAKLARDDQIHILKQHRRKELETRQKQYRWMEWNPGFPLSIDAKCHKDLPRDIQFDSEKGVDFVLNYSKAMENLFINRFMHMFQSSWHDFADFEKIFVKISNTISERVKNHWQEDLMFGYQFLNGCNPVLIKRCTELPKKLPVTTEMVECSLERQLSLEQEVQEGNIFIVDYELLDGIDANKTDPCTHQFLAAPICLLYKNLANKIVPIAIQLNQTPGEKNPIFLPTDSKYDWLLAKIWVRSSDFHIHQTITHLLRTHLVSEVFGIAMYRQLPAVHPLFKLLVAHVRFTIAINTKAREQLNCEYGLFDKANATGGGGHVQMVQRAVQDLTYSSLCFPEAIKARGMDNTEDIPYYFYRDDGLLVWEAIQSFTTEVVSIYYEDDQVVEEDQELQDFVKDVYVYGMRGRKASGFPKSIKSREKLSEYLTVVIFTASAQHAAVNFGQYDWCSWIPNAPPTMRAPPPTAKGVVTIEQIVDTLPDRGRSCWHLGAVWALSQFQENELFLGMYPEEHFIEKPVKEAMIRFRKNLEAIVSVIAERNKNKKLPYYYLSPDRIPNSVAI
Summary of the method: (§5)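 Rat PMN assay, measuring 5-lipoxygenase and cyclooxygenase activity. IC50 values are in μM.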

[13] = Dissociation constant was determined; format: physicochemical
Summary of the method: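 Isolated guinea pig trachea pretreated with indomethacin and L-cysteine, then contracted with LTD4. Antagonism of the LTD4-induced contraction was expressed as a pKB value.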

Cavia porcellus [14] = test: Inhibition of ovalbumin-induced bronchoconstriction when compound was administered intraduodenally at a dose of 10 mg/kg in guinea pig; format: functional; settings: route intraduodenal; summary of the method: as §1
[15] = Binding studies using tritium-labelled leukotriene D4; parameters: species or system Cavia porcellus
Mus musculus [16] = test: Compound was administered intragastrically and tested in a mouse ear edema assay; Inactive; format: functional, organism-based
Cyclooxygenase = molecular target: T2, Cyclooxygenase (Rattus norvegicus, UniProt P35355+Q63921); test: Inhibitory concentration to inhibit Prostaglandin G/H synthase in the rat; format: protein assay; summary of the method: as §5
T2 sequence (P35355 whole entry): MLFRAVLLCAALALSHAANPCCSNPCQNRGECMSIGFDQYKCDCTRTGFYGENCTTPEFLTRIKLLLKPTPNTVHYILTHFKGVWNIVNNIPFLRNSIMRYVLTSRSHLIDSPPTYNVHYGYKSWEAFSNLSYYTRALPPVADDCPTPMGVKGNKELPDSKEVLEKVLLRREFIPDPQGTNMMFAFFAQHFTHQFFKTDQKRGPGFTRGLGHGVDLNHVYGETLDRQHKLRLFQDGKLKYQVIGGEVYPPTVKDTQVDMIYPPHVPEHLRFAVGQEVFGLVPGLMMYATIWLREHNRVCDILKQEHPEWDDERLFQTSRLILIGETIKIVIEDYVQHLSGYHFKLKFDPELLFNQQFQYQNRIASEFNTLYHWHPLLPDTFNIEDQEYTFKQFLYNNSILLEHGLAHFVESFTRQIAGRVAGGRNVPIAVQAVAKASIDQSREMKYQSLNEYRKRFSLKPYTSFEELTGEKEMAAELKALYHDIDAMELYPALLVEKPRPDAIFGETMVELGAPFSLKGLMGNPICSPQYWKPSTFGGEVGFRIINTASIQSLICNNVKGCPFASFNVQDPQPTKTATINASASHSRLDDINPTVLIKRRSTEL
T2 sequence (Q63921 whole entry): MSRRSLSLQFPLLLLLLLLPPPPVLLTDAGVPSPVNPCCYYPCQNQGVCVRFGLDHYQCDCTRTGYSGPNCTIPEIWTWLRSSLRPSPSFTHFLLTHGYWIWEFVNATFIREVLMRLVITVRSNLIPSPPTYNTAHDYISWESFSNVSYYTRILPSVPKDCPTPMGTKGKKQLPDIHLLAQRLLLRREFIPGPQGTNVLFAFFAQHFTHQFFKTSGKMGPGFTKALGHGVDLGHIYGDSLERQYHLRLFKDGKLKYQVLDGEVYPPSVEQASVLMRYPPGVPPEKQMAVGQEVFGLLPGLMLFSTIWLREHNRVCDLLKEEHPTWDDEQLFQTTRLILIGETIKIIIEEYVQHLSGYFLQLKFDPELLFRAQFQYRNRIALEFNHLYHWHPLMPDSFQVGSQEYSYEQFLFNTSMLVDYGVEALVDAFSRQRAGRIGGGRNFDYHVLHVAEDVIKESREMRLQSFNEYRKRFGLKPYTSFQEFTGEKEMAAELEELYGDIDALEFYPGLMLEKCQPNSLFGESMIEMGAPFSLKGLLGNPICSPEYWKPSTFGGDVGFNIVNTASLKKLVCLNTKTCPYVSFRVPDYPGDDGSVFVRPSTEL

Rattus norvegicus [17] = test: Compound at 100 mg/kg was administered intragastrically and tested in a rat carrageenan paw edema assay; format: functional; settings: po, route intragastric
Cavia porcellus [18] = organism: Cavia porcellus; test: Activity against leukotriene C4-induced contraction of guinea pig trachea, in the presence of glutathione
[19] = Disassociation constant was determined; format: ADME
Summary of the method: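 Isolated guinea pig trachea, pretreated with indomethacin and L-cysteine, contracted with LTD4. Antagonism was expressed as a pKB value.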

Cavia porcellus [20] = test: Inhibition of ovalbumin-induced bronchoconstriction when compound was administered intraduodenally at a dose of 50 mg/kg in guinea pig; format: functional; settings: route intraduodenal; summary of the method: as §1
Cavia porcellus [21] = test: Inhibitory dose of the intraduodenally administered compound (10 min before giving agonist)that produced a 50% inhibition of ovalbumin induced bronchoconstriction in guinea pigs; format: functional; settings: intraduodenal, read-out: ID50 (the source's name); summary of the method: as §2
Cavia porcellus [22] = test: Relative inhibitor potency of the intraduodenally administered compound with Wy-48,252 against lovalbumininduced bronchoconstriction in guinea pigs; format: functional
Cavia porcellus [23] = test: Inhibitory dose of intraduodenally administered compound (10 min before giving agonist) that produced a 50% inhibition of leukotriene D4 induced bronchoconstriction in guinea pig; format: functional; settings: intraduodenal, read-out: ID50 (the source's name); summary of the method: as §2
Cavia porcellus [24] = test: Inhibition of ovalbumin-induced bronchoconstriction when compound was administered perorally at a dose of 50 mg/kg in guinea pig; format: functional; settings: route oral; summary of the method: as §1
Mus musculus [25] = test: Percent inhibition of TPA-induced inflammation at 1 mg/ear in the mouse ear edema; format: functional
Rattus norvegicus [26] = test: Percent inhibition of compound (50 mg/kg) in the rat carrageenan paw edema assay; format: functional
Summary of the method: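 Rat carrageenan paw edema, with compound given intragastrically. Read-out is percent inhibition of edema.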

Cavia porcellus [27] = test: Inhibition of Leukotriene D4 induced bronchoconstriction in guinea pig by 50 mg/kg i.d.; settings: at 50 mg/kg

Compound | inhibition in vivo at 25 mg/kg (Cavia porcellus [1]) | inhibition in vivo at 25 mg/kg (Cavia porcellus [3]) | ED50 (Cavia porcellus [4]) | ED50 (Cavia porcellus [5]) | ED50 (Cavia porcellus [6]) | Relative inhibitor potency (Cavia porcellus [7]) | Relative inhibitor potency (Cavia porcellus [9]) | ED50 (Cavia porcellus [10]) | Relative inhibitor potency (Cavia porcellus [11]) | IC50 [12] | IC50 (Cyclooxygenase) | other results
O=S(=O)(Nc1cccc(OCc2ncc3ccccc3n2)c1)C(F)(F)F | 97% | 23% |  |  |  |  |  |  |  |  |  | inhibition in vivo at 25 mg/kg (Cavia porcellus [2]): 78%
CCCc1c(OCCCCc2nnn[nH]2)ccc(C(C)=O)c1O [TOMELUKAST] |  |  | 19 mg/kg | 32 mg/kg | 38 mg/kg | 1 | 1 | 6 mg/kg | 1 |  |  | Relative inhibitor potency (Cavia porcellus [8]): 1
O=S(=O)(Nc1cccc(OCc2ccc3ccccc3n2)c1)C(F)(F)F [RITOLUKAST] | 100% | 69% | 3 mg/kg | 0.1 mg/kg | 0.6 mg/kg |  |  | 0.3 mg/kg |  | 4600 nM | 3300 nM | pKB [13]: 7.7; inhibition in vivo at 10 mg/kg (Cavia porcellus [14]): 73%; Kd [15]: 35 nM; inhibition (Mus musculus [16]): inactive; inhibition in vivo at 100 mg/kg (Rattus norvegicus [17]): 20%; Dose (Cavia porcellus [18]): 30 µM
O=S(=O)(Nc1ccc2ccc(OCc3ccc4ccccc4n3)cc2c1)C(F)(F)F |  |  |  | 0.25 mg/kg | 6.1 mg/kg | 4 | 128 |  | 6 | 230 nM | 11900 nM | pKB [19]: 7.04; inhibition in vivo at 50 mg/kg (Cavia porcellus [20]): 86%; ED50 (Cavia porcellus [21]): 0.46 mg/kg; Relative inhibitor potency (Cavia porcellus [22]): 41; ED50 (Cavia porcellus [23]): 1.4 mg/kg; inhibition in vivo at 50 mg/kg (Cavia porcellus [24]): 83%; Inhibition (Mus musculus [25]): 34%; Inhibition (Rattus norvegicus [26]): 63%; inhibition (Cavia porcellus [27]): 99%
